Laboratory results: ChEMBL document CHEMBL3286096, “Synthesis, biological evaluation and docking study of 3-aroyl-1-(4-sulfamoylphenyl)thiourea derivatives as 15-lipoxygenase inhibitors” (Eur J Med Chem, 2014)
pIC50: −log10 of the molar value. Calls of active or inactive are those of the source. The calls are words filed in the database; no cut-off is given here.

Legend:
[1] = Inhibition of soybean 15-LOX1 by UV spectrophotometric analysis; set-up: species or system Glycine max; details: for pIC50: read-out: IC50
[2] = tested on: PC-12; assay: Neuroprotective activity against H2O2-induced rat differentiated PC12 cell death assessed as increase in cell viability at 1 to 10 uM after 24 hrs by MTT assay; format: functional, cell-based
In short: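 Rat PC12 cells were grown in RPMI 1640 with 10% FCS plus penicillin/streptomycin, then differentiated by a published protocol. Differentiated cells were pretreated with compound at 1, 5 and 10 for 3 h before H₂O₂ exposure, with quercetin 5 as reference. Viability was measured by MTT after 24 h and expressed relative to the H₂O₂-treated group.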

[3] = Neuroprotective activity against H2O2-induced rat differentiated PC12 cell death assessed as increase in cell viability at 10 uM after 24 hrs by MTT assay; format: functional, PC-12
In short: (§1)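 Rat PC12 cells grown in RPMI 1640 with 10% FCS, penicillin and streptomycin, then differentiated by a previously reported protocol. Differentiated cells were pretreated with compound at 1, 5 or 10 for 3 h before H2O2 exposure. Viability was read by MTT 24 h later and expressed relative to the H2O2-treated group.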

[4] = tested on: PC-12; assay: Neuroprotective activity against H2O2-induced rat differentiated PC12 cell death assessed as increase in cell viability at 5 uM after 24 hrs by MTT assay; format: functional, cell-based; in short: as §1

SMILES | pIC50 [1] | also measured
NS(=O)(=O)c1ccc(NC(=S)NC(=O)c2cccc(F)c2)cc1 | 5.06 | –
Cc1cccc(C(=O)NC(=S)Nc2ccc(S(N)(=O)=O)cc2)c1 | 5.74 | Activity [2]: Active; Activity [3]: 50%
NS(=O)(=O)c1ccc(NC(=S)NC(=O)c2ccc(Cl)cc2Cl)cc1 | 4.63 | –
NS(=O)(=O)c1ccc(NC(=S)NC(=O)c2ccc3ccccc3c2)cc1 | – | IC50 [1]: Not Active
Cc1ccc(C(=O)NC(=S)Nc2ccc(S(N)(=O)=O)cc2)cc1 | 4.55 | –
O=c1c(O)c(-c2ccc(O)c(O)c2)oc2cc(O)cc(O)c12 [QUERCETIN] | 4.74 | Activity [4]: Active
NS(=O)(=O)c1ccc(NC(=S)NC(=O)c2cccs2)cc1 | 4.44 | –
NS(=O)(=O)c1ccc(NC(=S)NC(=O)c2ccc(Cl)cc2)cc1 | 4.60 | –
Cc1ccccc1C(=O)NC(=S)Nc1ccc(S(N)(=O)=O)cc1 | 5.09 | –
NS(=O)(=O)c1ccc(NC(=S)NC(=O)c2ccccc2)cc1 | 5.22 | –
NS(=O)(=O)c1ccc(NC(=S)NC(=O)c2ccccc2Cl)cc1 | 4.73 | –
COc1ccc(C(=O)NC(=S)Nc2ccc(S(N)(=O)=O)cc2)cc1 | 4.64 | –
NS(=O)(=O)c1ccc(NC(=S)NC(=O)c2cccc(Cl)c2)cc1 | 5.17 | –
NS(=O)(=O)c1ccc(NC(=S)NC(=O)c2ccc([N+](=O)[O-])cc2)cc1 | – | IC50 [1]: ND(Insoluble)
NS(=O)(=O)c1ccc(NC(=S)NC(=O)c2cc(F)c(F)c(F)c2F)cc1 | 4.90 | –
NS(=O)(=O)c1ccc(NC(=S)NC(=O)c2ccco2)cc1 | 4.35 | –
